Data from publication PMC4258449 (Nitric oxide : biology and chemistry / official journal of …, 2014).
Where two headings read alike, the source gives them in different places. Values belong to the compound of their own block, whether it stands above or below them.

Columns and labels:
[1] = type: physicochemical; settings: for half-life: assay buffer: 50 µM DTPA in phosphate-buffered saline; for k (decomposition rate constant): pH 7.4, 37 °C, assay buffer
[2] = tested on: MDA-MB-231 breast cancer cells; test: Intracellular HNO/NO release with DAF-FM-2DA; type: cell-based, human; settings: 10 µM donor, MDA-MB-231 cells loaded with 10 µM DAF-FM-2DA, 37 °C
How it was run: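 They then received 10 µM donor, given as ionic diazeniumdiolates in 10 mM NaOH or the ester-protected form in ethanol (<0.1%). The rise in fluorescence (ex 485/em 535 nm) was followed over time at 37 °C. n = 2, six replicates per plate; mean ± SD.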

[3] = tested on: MCF-7 or MDA-MB-231 cells; test: MTT viability assay; type: cell-based, human; settings: read-out: IC50 (cytotoxicity), 48 h, 10–100 µM
How it was run: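 Breast cancer cells were seeded at 8,000–10,000 per well and grown overnight. They were treated 48 h with test compound (10–100 µM) or ethanol vehicle (<0.1% v/v). MTT (5 mg/mL solution) was added for 1 h at 37 °C, medium was removed, formazan was dissolved in DMSO, and absorbance was read at 550 nm. Growth inhibition was expressed as % of matching control; n ≥ 3, mean ± SD.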

MDA-MB-231 cells = test: MTT viability assay, 5 combined with tamoxifen; type: cell-based, human
[4] = guinea pig, pH 7.4
[5] = physiological conditions; cited from earlier work
[6] = tested on: MDA-MB-231 and MCF-7 cells; settings: cited from earlier work
MCF-7 cells = test: Clonogenic cell viability assay; type: cell-based, human; settings: MCF-7, 0.5–20 mM, 24 h treatment
How it was run: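 MCF-7 cells in RPMI 1640 with 10% FBS and penicillin/streptomycin at 37 °C, 5% CO2, were seeded at 400,000 per 60-mm dish and grown 48 h. They were exposed in growth medium for 24 h, PBS-washed twice, trypsinized, counted and replated at 100, 1,000 or 10,000 per plate in triplicate. Colonies were crystal-violet stained after 10–12 d and counted. Experiments were repeated at least twice; mean ± SD.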

SMILES: CC(=O)OCON=[N+]([O-])NC1CCCC1 [Compound 5, O^2-(Acetoxymethyl) 1-(cyclopentylamino)diazen-1-ium-1,2-diolate]
decomposition rate constant at pH 9 ([1]; absence of serum, pH 9): 5.0 × 10^−3 s^−1
half-life of decomposition ([1]; pH 7.4): 21 min
DAF-FM fluorescence signal relative to the four ionic compounds [2]: ~ 3 fold
IC50 [3]: ~100 µM
viability (MDA-MB-231 cells; 5 at 75 µM, 48 h, MB-231 cells): 75 ± 6%
half-life of decomposition in the presence of serum esterases [4]: 5.8 min

SMILES: [Na+].[Na+].[O-][N+]([O-])=NO [Angeli’s salt, sodium trioxodinitrate]
half-life [5]: ~ 2 min
concentration range inhibiting proliferation [6]: millimolar range

SMILES: [Na+].[O-]N=[N+]([O-])NC1CCCC1 [Compound 1, Sodium 1-(N-cyclopentylamino)diazen-1-ium-1,2-diolate]
half-life ([1]; pH 7.4): 3.6 ± 0.08 min
k (decomposition rate constant) [1]: 3.2 ± 0.07 × 10^−3 s^−1
cytotoxicity (clonogenic assay) (MCF-7 cells): lowest cytotoxicity

SMILES: CC/C(=C(\c1ccccc1)c1ccc(OCCN(C)C)cc1)c1ccccc1 [tamoxifen, Tamoxifen, reference compound]
viability at 10 µM (MDA-MB-231 cells; Homo sapiens, MDA-MB-231, 48 h): 76 ± 13%

SMILES: CC(C)N[N+]([O-])=N[O-].[Na+] [IPA/NO, sodium 1-(N-isopropylamino)diazen-1-ium-1,2-diolate]
half-life [5]: 6.7 min

Second part, the compound after the results:

half-life ([1]; pH 7.4): 5.4 ± 0.07 min
k (decomposition rate constant) [1]: 2.1 ± 0.02 × 10^−3 s^−1
SMILES: [Na+].[O-]N=[N+]([O-])NC1CCCCCCC1 [Compound 4, Sodium 1-(N-cyclooctylamino)diazen-1-ium-1,2-diolate]

half-life ([1]; pH 7.4): 5.9 ± 0.04 min
SMILES: [Na+].[O-]N=[N+]([O-])NC1CCCCCC1 [Compound 3, Sodium 1-(N-cycloheptylamino)diazen-1-ium-1,2-diolate]

half-life ([1]; pH 7.4): 6.1 ± 0.02 min
SMILES: [Na+].[O-]N=[N+]([O-])NC1CCCCC1 [Compound 2, Sodium 1-(N-cyclohexylamino)diazen-1-ium-1,2-diolate]
